7 compounds from ChEMBL document CHEMBL3792332, “Novel chromone and xanthone derivatives: Synthesis and ROS/RNS scavenging activities” (Eur J Med Chem, 2016) can be followed below.

Common to all, as to assay type: physicochemical
Series [1] can be described thus: Antioxidant activity assessed as inhibition of HOCl-induced oxidation of DHR to rhodamine 123 at 37 degC by fluorimetric method. The gist of the method:
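HOCl made daily by adjusting 1% NaOCl to pH 6.2 with 10% H2SO4. HOCl-induced DHR oxidation to rhodamine 123 read immediately at ex 480/em 528 nm, 37 °C. Compounds in ethanol, final 6.25–400 μM. IC50 from inhibition curves, 5–7 concentrations in triplicate, ≥4 independent experiments.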

A short description of series [2]: Antioxidant activity assessed as inhibition of peroxynitrite induced oxidation of the non-fluorescent dihydrorhodamine 123 to the fluorescent rhodamine 123 after 2 mins by fluorimetric method. To be noted: for inhibition (INH): 2 min. The gist of the method: (§1)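 Peroxynitrite (synthesized in-house) oxidizes DHR to rhodamine 123; fluorescence read after 2 min at 37 °C. Compounds in DMSO at final 0.156–5 μM. A parallel set was run with 25 mM NaHCO3 to mimic physiological CO2. IC50 from inhibition curves, 5–7 concentrations in triplicate, ≥4 independent experiments.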

Series [3] is described as follows: Antioxidant activity assessed as inhibition of superoxide induced reduction of NBT measured for 2 mins by UV-visible spectrophotometric method. To be noted: for inhibition (INH): 2 min. In a few lines: (§2)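 Superoxide produced by the NADH/PMS/O2 system at room temperature. NBT reduction followed at 560 nm over 2 min. Compounds in DMSO at final 25–200 μM. IC50 from % inhibition vs concentration curves, at least four independent experiments in triplicate. The single-concentration line is % inhibition at the top concentration.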

Series [4] can be described thus: Antioxidant activity assessed as inhibition of NO-induced oxidation of non-fluorescent DAF-2 to the fluorescent triazolofluorescein after 30 mins by fluorimetric method. Particulars: for inhibition (INH): 0.5 h. The gist of the method:
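•NO released from NOC-5; oxidation of DAF-2 to DAF-2T read fluorimetrically (ex 485/em 528 nm) after 30 min at 37 °C. Compounds in DMSO at final 0.25–8 μM. IC50 derived from % inhibition vs concentration curves, 5–7 concentrations in triplicate, at least four independent experiments.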

Series [5] in a line: Antioxidant activity assessed as inhibition of singlet oxygen induced oxidation of non-fluorescent DHR to fluorescent rhodamine 123 at 37 degC measured after 30 mins by fluorimetric method. To be noted: for inhibition (INH): 0.5 h. The gist of the method: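 Singlet oxygen generated by thermal decomposition of NDPO2 at 37 °C. DHR oxidation to rhodamine 123 read fluorimetrically after 30 min incubation. Compounds in DMSO, final 0.3125–20 μM for chromones and 0.625–80 μM for xanthones. IC50 from % inhibition curves, 5–7 concentrations in triplicate, ≥4 independent experiments.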

Series [6] can be described thus: Antioxidant activity assessed as inhibition of H2O2 induced lucigenin oxidation at 37 degC. In a few lines: (§3)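 H2O2 scavenging by chemiluminescence: H2O2-induced lucigenin oxidation, signal recorded immediately after the plate enters the reader. Compounds in DMSO at final 31.25–1000 μM, 37 °C. IC50 from % inhibition vs concentration curves (5–7 concentrations in triplicate, at least four independent experiments). Single-concentration line gives % effect at the top concentration. Quercetin as positive control.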

Series [7] is described as follows: Antioxidant activity assessed as inhibition of peroxynitrite induced oxidation of the non-fluorescent dihydrorhodamine 123 to the fluorescent rhodamine-123 in presence of NaHCO3 after 2 mins by fluorimetric method. In a few lines: as §1
Series [8] is described as follows: Antioxidant activity assessed as inhibition of H2O2 induced lucigenin oxidation at 1000 uM at 37 degC. In a few lines: as §3
Series [9] can be described thus: Antioxidant activity assessed as inhibition of superoxide induced reduction of NBT measured for 2 mins at 200 uM by UV-visible spectrophotometric method. In a few lines:
as §2

The term IC50 denotes the concentration needed to halve the response being measured. Take `O=c1cc(/C=C/C=C/c2ccc(O)c(O)c2)oc2cccc(O)c12`: the IC50 in [1] is 94 µM; in series [2] it was 0.34 µM; in series [3] it was “ND(Insoluble)”; in series [4], 1.23 µM; in series [5], 1.1 µM; in [6] it was 125 µM. Moreover, in [7], the IC50 amounted to 0.4 µM. Also, the “inhibition (INH)” value in series [1], in series [2], in series [4], in series [5] and in [6] was “Dose-dependent effect” in each case.
With `O=c1cc(/C=C/C=C/c2ccc(O)c(O)c2)oc2ccccc12`, the IC50 in [1] was 32 µM; in series [2], 0.33 µM; in series [3], “ND(Insoluble)”; in [4] it was 0.82 µM; in series [5] it was 1.3 µM; in series [6] it was 143 µM. The IC50 in series [7] is 0.34 µM. Further, the “inhibition (INH)” value in series [1], in series [2], in [4], in series [5] and in series [6] was “Dose-dependent effect” in each case.
As to `O=c1c2c(O)cccc2oc2cccc(-c3ccc(O)c(O)c3)c12`, the IC50 in [1] turned out to be 96 µM; in series [2], 0.57 µM; in series [3] (read-out: IC50), 80 µM; in series [4] it was 1.5 µM; in series [5] it was 10 µM; in series [6], 658 µM. The IC50 in series [7] worked out at 0.56 µM. For the same compound, the “inhibition (INH)” value in series [1], in [2], in [3], in [4], in [5] and in [6] was “Dose-dependent effect” in each case.
Take `O=c1c2ccccc2oc2cccc(-c3ccc(O)c(O)c3)c12`: the “inhibition (INH)” value in [8] is 12%; in series [1], “Dose-dependent effect”; in series [2] it was “Dose-dependent effect”; in series [3], “Dose-dependent effect”; in series [4], “Dose-dependent effect”; in series [5] it was “Dose-dependent effect”. In addition, the IC50 in series [1] came out at 158 µM; in [2], 0.51 µM; in series [3] (read-out: IC50) it was 55 µM; in series [4], 1.99 µM; in [5], 4.4 µM; in series [7], 0.35 µM.
Consider `O=c1cc(/C=C/C=C/c2ccc(O)c(O)c2)oc2cc(O)ccc12`, for which the “inhibition (INH)” value in [9] was 36%; in series [1], “Dose-dependent effect”; in series [2], “Dose-dependent effect”; in series [4], “Dose-dependent effect”; in series [5] it was “Dose-dependent effect”; in [6], “Dose-dependent effect”. Besides, the IC50 in series [1] amounted to 17 µM; in [2], 0.29 µM; in [4], 1.42 µM; in [5], 1.6 µM; in series [6] it was 121 µM; in series [7] it was 0.3 µM.
Take `O=c1c2ccc(O)cc2oc2cccc(-c3ccc(O)c(O)c3)c12`: the IC50 in [1] amounted to 31 µM; in series [2] it was 0.39 µM; in [3] (read-out: IC50), 61 µM; in series [4], 1.08 µM; in series [5], 7.3 µM; in series [6], 518 µM. The IC50 in series [7] came to 0.66 µM. Also, the “inhibition (INH)” value in series [1], in series [2], in series [3], in series [4], in [5] and in series [6] was “Dose-dependent effect” each time.
For `O=c1c(O)c(-c2ccc(O)c(O)c2)oc2cc(O)cc(O)c12` [QUERCETIN], the IC50 in series [1] turned out to be 2.4 µM; in series [2] it was 0.45 µM; in [3] (read-out: IC50) it was 60 µM; in [4] it was 0.77 µM; in [5], 1.5 µM; in [6], 1340 µM. The IC50 in series [7] was determined as 0.68 µM.
